Source: PubChem BioAssay AID2833 (NMMLSC, 2010)
Calls of active or inactive are those of the source.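 The calls were made as follows: active = toxic dose over reversal dose above 10, when toxic dose is under 15 µM; inactive = the rest.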

System: Jurkat/DNR viability with daunorubicin, trypan blue, 3 d
Experiment: daunorubicin chemosensitization of ABCB1-expressing cells, SAR follow-up, cell-based, Jurkat/DNR, trypan blue viability, one SAR set (AID 2833)
Conditions: for CC50: measured here: toxicity without chemotherapeutic (TD50)
Procedure, shortened: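 Material: Daunorubicin-resistant Jurkat/DNR human T-cell line; dosing: test compound series spanning 1–100 µM, three logs; schedule: 3-day compound exposure with daunorubicin; signal: trypan blue exclusion, cell counts by light microscopy; measure: compound level giving 50% viability loss (CR50)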

| SMILES | EC50 | CC50 [µM] |
| --- | --- | --- |
| COC(=O)c1ccc(C(C(=O)NC2CCCCC2)N(Cc2ccccc2)C(=O)Cc2cccs2)cc1 (stereo not given) | 10.3 µM (inactive) | 8.81 |
| N#Cc1ccc(-c2ccc(OCC(=O)NCCc3ccccc3)cc2)cc1 | 43.8 µM (inactive) | 21.4 |
| COc1ccc(-c2nn(-c3ccccc3)cc2/C=C/C(=O)N2CCN(c3ccccn3)CC2)cc1 | 9.9 µM (inactive) | 15.2 |
| Cc1cc(C)c(C#N)c(SCc2c(F)cccc2[N+](=O)[O-])n1 | 29.4 µM (inactive) | 3.05 |
| CCCCn1c(O)c(N=Nc2ccccn2)c2ccccc21 | 13.3 µM (inactive) | 13.3 |
| Cc1nc2cc(-c3cccc(F)c3)nn2c(N2CCN(C(=O)c3ccco3)CC2)c1C | 1.18 µM | > 100 |
| COc1ccc(/C=N/NC(=O)c2cccnc2)cc1CN1CCN(c2ccc(F)cc2)CC1 | 17.5 µM (inactive) | 24.1 |
| CCOC(=O)c1c(NC(=O)CSc2ncccn2)sc2c1CCN(Cc1ccccc1)C2 | 8.81 µM (inactive) | 5.1 |
| CC1=NN(c2ccc([N+](=O)[O-])cc2)C(=O)/C1=C/N(C)C | 34.5 µM (inactive) | 34.5 |
| CCCCN(C)C1=CC2=CC(=C(C#N)C#N)CCC2CC1 (stereo not given) | 12.5 µM (inactive) | 15.2 |
| CCN(CC)P(=O)(Nc1cccc(C(F)(F)F)c1)c1ccc(N(C)C)cc1NC(=O)c1ccco1 (stereo not given) | 4.72 µM (inactive) | 4.54 |
| O=[N+]([O-])c1ccccc1-c1nc(-c2ccc(Br)o2)no1 | 14.6 µM (inactive) | 14.6 |
| CNc1nc2cc([N+](=O)[O-])c([N+](=O)[O-])cc2nc1NC | 15.2 µM (inactive) | 6.2 |
| CCOC(=O)c1cccc(NC(=O)c2cnc3ccccc3n2)c1 | 13.3 µM (inactive) | 15 |
| O=[N+]([O-])c1ccc(Nc2nc(Cl)nc(NCCO)n2)cc1 | 9.67 µM (inactive) | 12.8 |
